In ChEMBL document CHEMBL4308919, “Discovery of TD-0212, an Orally Active Dual Pharmacology AT1 Antagonist and Neprilysin Inhibitor (ARNI)” (ACS Med Chem Lett, 2019):

Legend:
[1] = target: Angiotensin-converting enzyme (Homo sapiens, UniProt P12821); assay: Inhibition of recombinant human ACE using Mca-BK2 as substrate preincubated for 10 mins followed by fluorogenic substrate addition and measured after 20 mins by fluorescence assay
Rattus norvegicus [2] = assay: In vivo inhibition of NEP in Sprague-Dawley rat assessed as potentiation of ANP-induced elevation of urinary cGMP level at 3 mg/kg, iv treated for 5 mins at 15 mins post 2 doses of angiotensin-2 treatment at 15 minutes apart followed by ANP treatment measured up to 60 mins by EIA relative to control; format: functional
Outline: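 Rat pharmacodynamic assay with intravenous dosing to exclude oral absorption. AT1 antagonism is read in the same animal as inhibition of the angiotensin-II-evoked pressor response. NEP inhibition is read as potentiation of ANP-induced elevation of urinary cGMP output, relative to vehicle.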

Rattus norvegicus [3] = assay: Antihypertensive activity in DOCA salt-induced CD-1 rat model of hypertension assessed as reduction in blood pressure administered via oral gavage in ascending cumulative doses […] measured up to 24 hrs by telemetry method; format: functional
Outline: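 Conscious DOCA-salt hypertensive rats, a low-renin model, dosed orally. Reduction in blood pressure is followed over time. ED10 is the dose giving an average 10% reduction in the 24 h average MAP.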

Neprilysin = Neprilysin (Homo sapiens, UniProt P08473); assay: Inhibition of NEP (unknown origin) preincubated for 10 mins followed by fluorogenic substrate addition and measured after 20 mins by fluorescence assay
Sequence of Neprilysin (P08473 whole entry): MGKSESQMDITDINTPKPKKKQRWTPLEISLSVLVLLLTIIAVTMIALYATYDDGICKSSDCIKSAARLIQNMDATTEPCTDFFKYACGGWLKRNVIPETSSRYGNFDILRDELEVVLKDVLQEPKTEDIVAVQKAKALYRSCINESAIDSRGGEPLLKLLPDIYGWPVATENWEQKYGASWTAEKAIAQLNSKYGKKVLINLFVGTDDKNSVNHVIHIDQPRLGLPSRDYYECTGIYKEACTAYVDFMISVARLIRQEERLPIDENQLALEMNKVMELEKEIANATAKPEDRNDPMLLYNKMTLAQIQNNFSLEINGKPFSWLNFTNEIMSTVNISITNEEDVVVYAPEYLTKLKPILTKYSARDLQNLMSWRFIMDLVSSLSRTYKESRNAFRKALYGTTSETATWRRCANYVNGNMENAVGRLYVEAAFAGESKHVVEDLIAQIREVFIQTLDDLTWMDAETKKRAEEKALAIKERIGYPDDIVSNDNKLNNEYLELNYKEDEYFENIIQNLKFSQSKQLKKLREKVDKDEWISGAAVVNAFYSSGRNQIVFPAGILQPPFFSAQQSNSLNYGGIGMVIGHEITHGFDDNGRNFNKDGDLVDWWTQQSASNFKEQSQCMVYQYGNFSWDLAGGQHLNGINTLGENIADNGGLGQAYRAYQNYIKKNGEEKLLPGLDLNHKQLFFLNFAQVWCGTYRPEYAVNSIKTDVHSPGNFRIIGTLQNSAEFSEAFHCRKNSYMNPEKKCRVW

[4] = target: T1, Type-1 angiotensin II receptor (Homo sapiens, UniProt P30556); assay: Displacement of Europium-labeled angiotensin-2 from human AT1 receptor expressed in CHOK1 cell membranes after 120 mins by DELFIA
T1 sequence (P30556 whole entry): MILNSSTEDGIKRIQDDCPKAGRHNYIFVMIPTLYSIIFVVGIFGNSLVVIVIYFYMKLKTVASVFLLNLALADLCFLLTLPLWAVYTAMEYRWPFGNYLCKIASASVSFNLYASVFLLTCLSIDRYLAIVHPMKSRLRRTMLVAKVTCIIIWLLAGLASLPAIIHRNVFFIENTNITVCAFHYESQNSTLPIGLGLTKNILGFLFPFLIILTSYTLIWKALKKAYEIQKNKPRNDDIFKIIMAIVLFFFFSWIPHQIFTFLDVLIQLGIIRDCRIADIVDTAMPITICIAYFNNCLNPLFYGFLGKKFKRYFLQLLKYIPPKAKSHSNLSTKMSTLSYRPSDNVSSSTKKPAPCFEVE

Rattus norvegicus [5] = assay: Induction of angioedema in normotensive rat assessed as increase in tracheal plasma extravasation by measuring Evans blue dye leakage into peritracheal tissue at 0.3 to 3 mg/kg, po; format: organism-based; details: in vivo
Outline: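 Rat tracheal plasma extravasation model adapted from Sulpizio et al., used as a surrogate for upper-airway angioedema. Normotensive rats are dosed orally. Read-out is Evans Blue dye leakage into peritracheal tissue, compared with vehicle.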

Rattus norvegicus [6] = assay: Antihypertensive activity in spontaneously hypertensive rat assessed as reduction in mean arterial pressure administered via oral gavage in […] measured up to 24 hrs by telemetry method; format: functional
Outline: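 Conscious spontaneously hypertensive rats, dosed orally. Blood pressure is monitored by telemetry for 24 h after each dose. Sequential escalating doses of 3, 10, 30 and 100 mg/kg are given at 24 h intervals. Efficacy is the peak percent fall in MAP from baseline. Duration is the vehicle-adjusted % change in AUC over 24 h. Statistics: two-way ANOVA with Bonferroni post hoc.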

Rattus norvegicus [7] = assay: Antihypertensive activity in spontaneously hypertensive rat assessed as reduction in mean arterial pressure administered via oral gavage in ascending cumulative doses […] measured up to 24 hrs in presence of NEP inhibitor candoxatril by telemetry method; format: functional

Sequence of Angiotensin-converting enzyme (P12821 whole entry): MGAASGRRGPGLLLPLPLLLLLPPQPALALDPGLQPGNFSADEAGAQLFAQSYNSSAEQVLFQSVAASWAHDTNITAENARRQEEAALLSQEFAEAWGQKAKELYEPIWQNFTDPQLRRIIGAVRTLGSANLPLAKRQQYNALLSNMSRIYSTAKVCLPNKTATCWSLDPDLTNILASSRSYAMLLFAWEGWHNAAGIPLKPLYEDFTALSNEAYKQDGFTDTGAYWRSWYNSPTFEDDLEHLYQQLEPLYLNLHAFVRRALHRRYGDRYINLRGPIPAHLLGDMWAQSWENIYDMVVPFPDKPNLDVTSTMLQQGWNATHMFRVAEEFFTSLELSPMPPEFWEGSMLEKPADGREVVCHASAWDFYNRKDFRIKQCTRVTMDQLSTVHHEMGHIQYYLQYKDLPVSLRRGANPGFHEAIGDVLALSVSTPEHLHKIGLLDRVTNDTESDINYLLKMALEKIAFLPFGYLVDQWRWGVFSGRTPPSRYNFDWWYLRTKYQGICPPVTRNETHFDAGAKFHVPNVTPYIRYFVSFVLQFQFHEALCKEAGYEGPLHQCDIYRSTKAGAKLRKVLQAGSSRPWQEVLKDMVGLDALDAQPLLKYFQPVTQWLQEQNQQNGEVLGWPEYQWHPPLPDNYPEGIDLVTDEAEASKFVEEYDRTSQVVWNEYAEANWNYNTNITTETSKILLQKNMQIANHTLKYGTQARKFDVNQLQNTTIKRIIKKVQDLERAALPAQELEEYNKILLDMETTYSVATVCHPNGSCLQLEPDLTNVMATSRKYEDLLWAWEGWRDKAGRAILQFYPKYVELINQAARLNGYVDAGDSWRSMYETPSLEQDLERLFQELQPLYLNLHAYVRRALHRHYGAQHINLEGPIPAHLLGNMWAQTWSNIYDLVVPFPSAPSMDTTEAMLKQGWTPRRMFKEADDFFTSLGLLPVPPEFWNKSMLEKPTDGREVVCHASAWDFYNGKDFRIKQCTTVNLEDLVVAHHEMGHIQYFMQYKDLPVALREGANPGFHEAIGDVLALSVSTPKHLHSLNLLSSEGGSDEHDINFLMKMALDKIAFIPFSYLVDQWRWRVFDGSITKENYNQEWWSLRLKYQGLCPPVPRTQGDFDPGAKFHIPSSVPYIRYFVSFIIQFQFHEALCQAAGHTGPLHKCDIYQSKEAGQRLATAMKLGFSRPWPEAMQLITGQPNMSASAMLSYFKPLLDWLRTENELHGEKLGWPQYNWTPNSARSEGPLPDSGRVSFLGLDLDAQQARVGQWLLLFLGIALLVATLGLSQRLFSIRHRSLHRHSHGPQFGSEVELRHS

SMILES	IC50 [1] [nM]	fold change (FC) (Rattus norvegicus [2])	ED10 (Rattus norvegicus [3]) [mg/kg]	IC50 (Neprilysin) [nM]	Ki [4] [nM]	Activity (Rattus norvegicus [5])	Activity (Rattus norvegicus [6])	ED10 (Rattus norvegicus [6]) [mg/kg]	ED10 (Rattus norvegicus [7]) [mg/kg]
O=C(N[C@H]1CCS[C@H]2CCC[C@@H](C(=O)O)N2C1=O)[C@@H](S)Cc1ccccc1 [OMAPATRILAT]	0.1	5.3	66	0.2	> 10000	Non-Toxic	Dose-dependent effect	15	
CCCCC(=O)N(Cc1ccc(-c2ccccc2-c2nnn[nH]2)cc1)[C@H](C(=O)O)C(C)C							Dose-dependent effect	17	15
